How the values were obtained:
Homo sapiens [1] = species: Homo sapiens; assay: Inhibition of HSP70 in human BT/LapR1.0 cells assessed as potentiation of 1 uM of lapatinib-induced growth inhibition after 72 hrs by measuring coefficient of drug interaction by cell titer-glo based luminescence assay
BT-474 [2] = assay: Potentiation of lapatinib-induced growth inhibition of human BT474 cells assessed as coefficient of drug interaction after 72 hrs by cell titer-glo based luminescence assay; assay type: functional
[3] = Growth inhibition of human BT474 cells at 10 uM after 72 hrs by cell titer-glo based luminescence assay; parameters: species or system BT-474; details: read-out: GI
Method in brief: (§1)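 Cells were trypsinised and seeded at 5000 cells/well, then cultured 24 h at 37 °C. Compound was added at 10 µM, alone or with 1 µM lapatinib, and incubated 72 h at 37 °C. CellTiter-Glo reagent was added at a volume equal to the medium, followed by 3 min shaking and 10 min at room temperature. Luminescence (ATP) was read and normalised to the blank control group.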

BT-474 [4] = assay: Potentiation of lapatinib-induced growth inhibition of human BT474 cells at 10 uM after 72 hrs by cell titer-glo based luminescence assay; assay type: functional; details: BT-474, 72 h, read-out: GI; method in brief: as §1
[5] = Growth inhibition of human BT/LapR1.0 cells at 10 uM after 72 hrs by cell titer-glo based luminescence assay; details: read-out: GI; method in brief: as §1
Homo sapiens [6] = species: Homo sapiens; assay: Inhibition of HSP70 in human BT/LapR1.0 cells assessed as potentiation of 1 uM of lapatinib-induced growth inhibition at 10 uM after 72 hrs by cell titer-glo based luminescence assay; method in brief: as §1
[7] = target: Chaperone protein DnaK (Escherichia coli) (UniProt P0A6Y8); assay: Inhibition of Escherichia coli DnaK ATPase activity at 200 uM incubated on shaker for 10 mins followed by 30 mins incubation by malachite green reagent based colorimetric assay

| SMILES | Activity (Homo sapiens [1]) | Activity (BT-474 [2]) | inhibition at 72 h, 10 µM [3] | inhibition of growth at 10 µM (BT-474 [4]) | inhibition at 72 h, 10 µM [5] | growth inhibition (GI) (Homo sapiens [6]) | inhibition [7] |
| --- | --- | --- | --- | --- | --- | --- | --- |
| COc1cc(/C=C/C(=O)NC(NC(=S)Nc2ccccc2C)C2CC2)cc(OC)c1OC (stereo not drawn) | 0.79 | <1 | 44% | 87.4% | 6.8% | 44.2% | < 20% |
| CC(C)CC(NC(=O)/C=C/c1ccccc1)NC(=S)NC1CCCCC1 (stereo not drawn) | < 1 | 0.77 | 13.5% | 84% | 19.8% | 33.4% | 58.4% |
| Cc1ccccc1NC(=S)NC(NC(=O)/C=C/c1ccccc1)C1CC1 (stereo not drawn) | < 1 | <1 | 6% | 78.6% | 8.7% | 20% | 65.4% |
| COc1cc(/C=C/C(=O)NC(NC(=S)Nc2ccccc2C)C(C)(C)C)cc(OC)c1OC (stereo not drawn) | < 1 | <1 | 8.2% | 81.4% | 9.9% | 30.1% | 50.5% |
| CC(C)(C)C(NC(=O)/C=C/c1ccccc1)NC(=S)NC1CCCCC1 (stereo not drawn) | < 1 | 0.77 | 13% | 85.2% | 34.3% | 47.2% | < 20% |
| O=C(/C=C/c1ccccc1)NC(NC(=S)Nc1ccccn1)C1CC1 (stereo not drawn) | < 1 | <1 | 2.4% | 78.8% | 6% | 25.2% | < 20% |
| CC(C)CC(NC(=O)/C=C/c1ccccc1)NC(=S)Nc1ccccc1 (stereo not drawn) | < 1 | 0.86 | 17.7% | 85% | 13.6% | 36.9% | < 20% |
| Cc1ccccc1NC(=S)NC(NC(=O)/C=C/c1ccccc1)C(C)(C)C (stereo not drawn) | < 1 | <1 | 7% | 78.7% | 9.7% | 20.5% | < 20% |
| CC(C)(C)CC(NC(=O)/C=C/c1ccccc1)NC(=S)Nc1ccccc1 (stereo not drawn) | < 1 | 0.79 | 11.3% | 84.9% | 34.6% | 53% | < 20% |
| COc1cc(/C=C/C(=O)NC(NC(=S)Nc2ccccc2)C(C)(C)C)cc(OC)c1OC (stereo not drawn) | < 1 | <1 | 2.2% | 83.2% | 2.9% | 48.8% | < 20% |
| COc1cc(/C=C/C(=O)NC(CC(C)C)NC(=S)NC2CCCCC2)cc(OC)c1OC (stereo not drawn) | < 1 | 0.73 | 16.5% | 83.4% | 38.8% | 48.1% | 46.2% |
| CC(C)C(NC(=O)/C=C/c1ccccc1)NC(=S)Nc1ccccc1 (stereo not drawn) | < 1 | <1 | 9.4% | 82% | 11.5% | 30% | < 20% |
| COc1cc(/C=C/C(=O)NC(NC(=S)Nc2ccccn2)C2CC2)cc(OC)c1OC (stereo not drawn) | < 1 | <1 | 20.1% | 87.8% | 17.4% | 59.6% | < 20% |
| COc1ccc(NC(=S)NC(NC(=O)/C=C/c2cc(OC)c(OC)c(OC)c2)C(C)C)cc1 (stereo not drawn) | < 1 | <1 | 11.5% | 78.5% | 15.4% | 23.4% | < 20% |
| CC(C)(C)C(NC(=O)/C=C/c1ccccc1)NC(=S)Nc1ccccc1 (stereo not drawn) | < 1 | 0.85 | 9.6% | 83.5% | 11.4% | 33% | < 20% |
| COc1cc(/C=C/C(=O)NC(CC(C)(C)C)NC(=S)Nc2ccccn2)cc(OC)c1OC (stereo not drawn) | < 1 | <1 | 25.8% | 88.5% | 31.5% | 65.9% | < 20% |

| SMILES | Activity (Homo sapiens [1]) | Activity (BT-474 [2]) | inhibition at 72 h, 10 µM [3] | inhibition of growth at 10 µM (BT-474 [4]) | inhibition at 72 h, 10 µM [5] | growth inhibition (GI) (Homo sapiens [6]) | inhibition [7] |
| --- | --- | --- | --- | --- | --- | --- | --- |
| COc1cc(/C=C/C(=O)NC(NC(=S)Nc2cccnc2)C2CC2)cc(OC)c1OC (stereo not drawn) | < 1 | <1 | 8.6% | 85.2% | 12.3% | 55.7% | < 20% |
| COc1cc(/C=C/C(=O)NC(CC(C)(C)C)NC(=S)Nc2cccnc2)cc(OC)c1OC (stereo not drawn) | < 1 | 0.81 | 22.1% | 89.9% | 19.3% | 59.9% | 47.1% |
| COc1cc(/C=C/C(=O)NC(NC(=O)Nc2ccccn2)C(C)C)cc(OC)c1OC (stereo not drawn) | < 1 | <1 | 12.4% | 86.2% | 18.2% | 57.6% | < 20% |
| Cc1ccccc1NC(=S)NC(CC(C)C)NC(=O)/C=C/c1ccccc1 (stereo not drawn) | < 1 | 0.84 | 9.8% | 81.6% | 12.8% | 23.3% | < 20% |
| COc1cc(/C=C/C(=O)NC(CC(C)C)NC(=S)Nc2cccnc2)cc(OC)c1OC (stereo not drawn) | < 1 | <1 | 9.2% | 79.1% | 10.5% | 54.2% | 38.5% |
| O=C(/C=C/c1ccccc1)NC(NC(=S)Nc1ccccc1)C1CC1 (stereo not drawn) | < 1 | <1 | 3.8% | 81.4% | 8.7% | 27.8% | < 20% |
| COc1cc(/C=C/C(=O)NC(CC(C)C)NC(=S)Nc2ccccn2)cc(OC)c1OC (stereo not drawn) | < 1 | <1 | 24.9% | 87.8% | 38.7% | 61% | < 20% |
| COc1cc(/C=C/C(=O)NC(CC(C)(C)C)NC(=S)Nc2ccccc2)cc(OC)c1OC (stereo not drawn) | < 1 | 0.65 | 19% | 90.9% | 40.9% | 62.3% | 44.1% |
| Cc1ccccc1NC(=S)NC(CC(C)(C)C)NC(=O)/C=C/c1ccccc1 (stereo not drawn) | 0.79 | 0.74 | 18.2% | 84.2% | 18.9% | 41% | 41% |
| COc1cc(/C=C/C(=O)NC(NC(=S)Nc2cccnc2)C(C)(C)C)cc(OC)c1OC (stereo not drawn) | < 1 | <1 | 10.3% | 84.7% | 16% | 56% | < 20% |
| CC(C)C(NC(=O)/C=C/c1ccccc1)NC(=S)NC1CCCCC1 (stereo not drawn) | < 1 | <1 | 10.3% | 80.6% | 13.3% | 75.8% | < 20% |
| COc1cc(/C=C/C(=O)NC(NC(=S)NC2CCCCC2)C(C)C)cc(OC)c1OC (stereo not drawn) | 0.8 | 0.82 | 15.3% | 82.2% | 22.6% | 45.7% | < 20% |
| COc1cc(/C=C/C(=O)NC(NC(=S)Nc2ccccc2)C2CC2)cc(OC)c1OC (stereo not drawn) | < 1 | <1 | 12.2% | 85.2% | 13.7% | 56% | 50.5% |
| COc1cc(/C=C/C(=O)NC(CC(C)C)NC(=S)Nc2ccccc2)cc(OC)c1OC (stereo not drawn) | < 1 | <1 | 7.3% | 76.6% | 9.4% | 42.2% | 50.4% |
| COc1cc(/C=C/C(=O)NC(NC(=O)Nc2ccccc2)C(C)C)cc(OC)c1OC (stereo not drawn) | < 1 | <1 | 4.8% | 79.1% | 11.4% | 32.8% | – |
| COc1cc(/C=C/C(=O)NC(NC(=S)NC2CCCCC2)C(C)(C)C)cc(OC)c1OC (stereo not drawn) | 0.86 | 0.56 | 13.5% | 87.3% | 39.8% | 57.8% | 35.8% |

Source: ChEMBL document CHEMBL3853294, “Design, synthesis and biological evaluation of novel HSP70 inhibitors: N, N'-disubstituted thiourea derivatives” (Eur J Med Chem, 2016)
